Data on 5 compounds can be found in ChEMBL document CHEMBL1123708, “Resolved cis- and trans-2-amino-5-methoxy-1-methyltetralins: central dopamine receptor agonists and antagonists” (1987).

Activity calls are given as the source filed them. No cut-off for these calls is given here.

For assay [1], the system named is Rattus norvegicus. The assay can be described thus: Induced locomotor stimulation was determined in non pretreated rats at a dose of 204 umol/kg by subcutaneous administration. The class given is functional.
The test system of assay [2] is Rattus norvegicus. The assay can be described thus: Induced locomotor stimulation in non pre-treated rats by 13 umol/kg s.c. administration. Type of assay: functional.
In assay [3] the test system is Rattus norvegicus. The assay can be described thus: In vivo DOPA accumulation in non pre-treated rat limbic system following s.c. administration. The class given is functional. The following applies: sc. A digest of the protocol:
(§1)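 Rats without pretreatment received test drug sc 65 min and NSD 1015 (100 mg/kg ip) 30 min before death, with saline controls. DOPA was measured in limbic or striatal tissue. Dose for half-maximal change was estimated from 4-5-dose curves (n = 3-5), maximal level as % of control.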

The target of assay [4] is T1, Dopamine receptor (Rattus norvegicus) (UniProt P25115+P19020+P30729+P18901+P61169). The following applies: 204 uM.
Assay [5] relates to Rattus norvegicus. The assay can be described thus: Locomotory activity was determined in reserpine pretreated rats at a dose of 52 umol/kg by subcutaneous administration. Value is the accumulation counts/30 min. The class given is functional. A digest of the protocol: (§2)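 Rats were given reserpine 5 mg/kg sc 18 h beforehand, then test drug sc immediately before the activity session. Motor activity was recorded by photocells in motility meters as accumulated counts over 30 min, mean ± SEM, n = 3-4. Gross behaviour was watched for signs of stimulation. Reserpine-only controls were included.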

Assay [6] deals with Rattus norvegicus. The experiment in a line: Change in rectal temperature induced by DiPr-5,6-ADTN at a dose of 204 umol/kg of compound by subcutaneous administration. The class given is functional. A digest of the protocol:
(§3)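 Rats received DiPr-5,6-ADTN (0.25 μmol/kg sc) 100 min and test compound sc 40 min before death. Rectal temperature change (°C) was recorded between 60 and 100 min after DiPr-5,6-ADTN. Values are mean ± SEM, n = 4, with Student's t test vs DiPr-5,6-ADTN alone.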

The test system of assay [7] is Rattus norvegicus. The assay can be described thus: In vivo DOPA accumulation in reserpine pretreated rat limbic system by subcutaneous administration; I denotes inactive. The class given is functional, organism-based. In a few lines:
(§4)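 Rats received reserpine (5 mg/kg sc) 18 h, test drug sc 60 min and NSD 1015 (100 mg/kg ip) 30 min before death, with saline controls. Limbic or striatal DOPA was measured. Dose for half-maximal decrease was estimated from 4-7-dose curves (n = 3-5), minimal level as % of control.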

Assay [8] relates to Rattus norvegicus. The assay can be described thus: In vivo DOPA accumulation in non pre-treated rat striatal system following s.c. administration. Type of assay: functional. The following applies: sc. In a few lines:
as §1

Assay [9] deals with Rattus norvegicus. The assay can be described thus: Change in rectal temperature induced by DiPr-5,6-ADTN at a dose of 13 umol/kg of compound by subcutaneous administration. The class given is functional. A digest of the protocol: as §3
In assay [10] the test system is Rattus norvegicus. The experiment in a line: Induced locomotor stimulation in non pre-treated rats by 52 umol/kg s.c. administration. The class given is functional.
In assay [11] the target is T1, Dopamine receptor (Rattus norvegicus). The assay can be described thus: Ability to displace the Dopamine receptor agonist DiPr-5,6-ADTN from rat striatal binding sites in vivo at a dose of 52 uM/kg by subcutaneous administration. Type of assay: organism-based.
For assay [12], the system named is Rattus norvegicus. The assay can be described thus: Induced locomotor stimulation was determined in non pretreated rats at a dose of 52 uM/kg by subcutaneous administration. The class given is functional. A digest of the protocol:
(§5)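 Untreated rats received test drug sc 5 min before a 30-min session in photocell motility meters, with accumulated counts recorded. Activity is expressed as percent of saline controls, mean ± SEM, n = 3-5. Gross behaviour was observed through a semitransparent mirror. Differences from saline controls were assessed by Student's t test.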

The subject of assay [13] is Rattus norvegicus. The experiment in a line: Locomotory activity was determined in non pretreated rats at a dose of 3.2 umol/kg by subcutaneous administration. The class given is functional. A digest of the protocol: as §5
Assay [14] relates to Rattus norvegicus. The assay can be described thus: Change in rectal temperature induced by DiPr-5,6-ADTN at a dose of 3.2 umol/kg of compound by subcutaneous administration. The class given is functional. In a few lines:
as §3

The test system of assay [15] is Rattus norvegicus. The assay can be described thus: Change in rectal temperature induced by DiPr-5,6-ADTN at a dose of 52 umol/kg of compound by subcutaneous administration. Type of assay: functional. A digest of the protocol: as §3
Assay [16] addresses T1, Dopamine receptor (Rattus norvegicus). The experiment in a line: In vivo displacement of DiPr-5,6-ADTN from Dopamine receptors in rat striatum. The class given is organism-based.
Assay [17] has the same target. The following applies: 13 uM.
The subject of assay [18] is Rattus norvegicus. The assay can be described thus: ((+)-UH-232) induced locomotor stimulation was determined in non pretreated rats at a dose of 3.2 umol/kg by subcutaneous administration. Type of assay: functional.
Assay [19] deals with Rattus norvegicus. The experiment in a line: In vivo DOPA accumulation in reserpine pretreated rat striatum system by subcutaneous administration; I denotes inactive. Type of assay: functional, organism-based. A digest of the protocol: as §4
Assay [20] concerns Rattus norvegicus. The experiment in a line: In vivo DOPA accumulation in reserpine pretreated rat limbic system by subcutaneous administration. The class given is functional. The following applies: sc. In a few lines:
as §4

Assay [21] has as its system Rattus norvegicus. The experiment in a line: Locomotory activity was determined in non pretreated rats at a dose of 52 umol/kg by subcutaneous administration. Type of assay: functional. A digest of the protocol:
as §5

Assay [22] has as its target T1, Dopamine receptor (Rattus norvegicus). The assay can be described thus: Ability to displace the Dopamine receptor agonist DiPr-5,6-ADTN from rat striatal binding sites in vivo at a dose of 13 uM/kg by subcutaneous administration. The class given is organism-based.
For assay [23], the system named is Rattus norvegicus. The experiment in a line: In vivo DOPA accumulation in reserpine pretreated rat striatum system by subcutaneous administration. Type of assay: functional. The following applies: sc. A digest of the protocol: as §4
For assay [24], the system named is Rattus norvegicus. The experiment in a line: In vivo DOPA accumulation in reserpine pretreated rat striatum system after 1.4 umol/kg ip; I denotes inactive. The class given is functional, organism-based.
Assay [25] deals with Rattus norvegicus. The assay can be described thus: In vivo DOPA accumulation in reserpine pretreated rat limbic system after 1.4 umol/kg ip; I denotes inactive. The class given is functional, organism-based.
The subject of assay [26] is Rattus norvegicus. The experiment in a line: Change in rectal temperature induced by DiPr-5,6-ADTN at a dose of 2.7 umol/kg of compound by subcutaneous administration. The class given is functional. In a few lines:
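Rats received DiPr-5,6-ADTN at 0.25 μmol/kg sc, then the test compound sc (tested range 2.7–204 μmol/kg) 60 min later. Rectal temperature change was measured between 60 and 100 min after DiPr-5,6-ADTN. Values are mean ± SEM, n = 4, compared with DiPr-5,6-ADTN-only controls by Student's t test.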

The test system of assay [27] is Rattus norvegicus. The assay can be described thus: Locomotory activity was determined in non pretreated rats at a dose of 2.7 umol/kg by intraperitoneal administration.
The test system of assay [28] is Rattus norvegicus. The assay can be described thus: Locomotory activity was determined in reserpine pretreated rats at a dose of 125 umol/kg by subcutaneous administration. Value is the accumulation counts/30 min. The class given is functional. In a few lines:
as §2

Assay [29] concerns Rattus norvegicus. The experiment in a line: In vivo DOPA accumulation in reserpine pretreated rat striatum system by subcutaneous administration. Type of assay: functional. The settings on record: sc. In a few lines:
as §4

The subject of assay [30] is Rattus norvegicus. The assay can be described thus: In vivo DOPA accumulation in reserpine pretreated rat limbic system by subcutaneous administration. Type of assay: functional. The settings on record: sc. A digest of the protocol:
as §4

Assay [31] deals with T1, Dopamine receptor (Rattus norvegicus). The experiment in a line: Ability to displace the Dopamine receptor agonist DiPr-5,6-ADTN from rat striatal binding sites in vivo at a dose of 52 umol/kg by subcutaneous administration. The class given is organism-based.
Assay [32] concerns Rattus norvegicus. The experiment in a line: ((+)-UH-232) induced locomotor stimulation was determined in non pretreated rats at a dose of 13 umol/kg by subcutaneous administration. The class given is functional.
The test system of assay [33] is Rattus norvegicus. The experiment in a line: Change in rectal temperature induced by DiPr-5,6-ADTN at a dose of 13 subcutaneous administration. Type of assay: functional. A digest of the protocol:
as §3

Assay [34] has as its system Rattus norvegicus. The assay can be described thus: Induced locomotor stimulation was determined in non pretreated rats at a dose of 3.2 umol/kg by subcutaneous administration. The class given is functional. In a few lines: as §5
Assay [35] concerns the target T1, Dopamine receptor (Rattus norvegicus). The experiment in a line: Ability to displace the Dopamine receptor agonist DiPr-5,6-ADTN from rat striatal binding sites in vivo at a dose of 13 umol/kg by subcutaneous administration. The class given is organism-based.
Assay [36] concerns Rattus norvegicus. The experiment in a line: ((+)-UH-232) induced locomotor stimulation was determined in non pretreated rats at a dose of 52 umol/kg by subcutaneous administration. Type of assay: functional.
Assay [37] deals with Rattus norvegicus. The experiment in a line: Locomotory activity was determined in non pretreated rats at a dose of 52 umol/kg by subcutaneous administration. Type of assay: functional. In a few lines:
as §5

Usually ED50 stands for the midpoint of the dose-response relation. On to `CCCN(CCC)[C@@H]1CCc2c(OC)cccc2[C@@H]1C`, for which the Activity is 22% in [1]; 78% in assay [2]; 4 counts/30 min in assay [5]; 70% in assay [10]; 24% in [12]; 152% in [13]. Moreover, the Activity in [18] was 105%. The figures for the ED50 in assay [3] and in [8] were 12.8 µmol/kg and 9.6 µmol/kg, respectively. The Binding is 31% in assay [4], 34% in assay [11], 83% in assay [16] and 61% in assay [17]. Besides, the Body temp change in assay [6] is 0.45 °C; in [9], 1.4 °C; in [14] it was -0.03 °C; in assay [15], 0.45 °C. For the same compound, the ED50 result in [7] and in assay [19] was “inactive” throughout.

In the case of `CCCN(CCC)[C@H]1CCc2c(O)cccc2[C@@H]1C`, the Activity was 92% in [2], 19 counts/30 min in [5], 74% in assay [21] and 79% in assay [13]. Moreover, the ED50 in [20] amounted to 7.3 µmol/kg; in assay [23] it was 7.9 µmol/kg. The same compound came in with a Body temp change in assay [9] of -0.83 °C. Besides, the Binding in assay [22] stood at 91%.

In the case of `O=C(CCCN1CCC(O)(c2ccc(Cl)cc2)CC1)c1ccc(F)cc1` [HALOPERIDOL], the ED50 entry in [24] and in assay [25] was “inactive” throughout. Moreover, the ED50 in assay [3] and in [8] was 0.19 µmol/kg throughout. This compound registered a Body temp change in assay [26] of 1.34 °C. In addition, the Activity in assay [27] is given as 3%.

For the compound `CCCN[C@H]1CCc2c(O)cccc2[C@H]1C`, the Activity in assay [28] amounted to 26%; in assay [12], 80%. Moreover, the figures for the ED50 in [29] and in [30] were 5 µmol/kg and 4 µmol/kg, respectively. This compound returned a Binding in assay [11] of 66%. The Body temp change in assay [15] is -0.45 °C.

For `COc1cccc2c1CC[C@@H](N(C)C)[C@H]2C`, the ED50 in assay [3] was found to be 2.2 µmol/kg; in [8], 2.9 µmol/kg. Further, the results for the Binding in [31], in assay [16] and in [35] were 14%, 60% and 40%, respectively. The Activity in assay [32] is 15%; in [13] it was 100%; in assay [34] it was 62%; in assay [36], 8%; in [37], 9%. The Temperature in [14] is -0.15 °C; in assay [15], 0.28 °C; in assay [33] it was 1.6 °C.
